Test results taken from ChEMBL document CHEMBL1131499, “Molecular features associated with polyamine modulation of NMDA receptors” (J Med Chem, 1998).

What was measured:
[1] = Partition coefficient (logP)
[2] = Dissociation constant (pK2)
[3] = molecular target: Glutamate NMDA receptor (Rattus norvegicus) (UniProt P35439+Q00959+Q00960+Q00961+Q62645+Q8VHN2+Q9R1M7); experiment: Enhanced binding of [3H]MK-801 to N-methyl-D-aspartate glutamate receptor in presence of spermine; assay type: protein-complex assay
Method in brief: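 Forebrain membranes (minus cerebellum and brainstem) from adult male Sprague–Dawley rats, prepared by buffy-coat centrifugation in 5 mM HEPES/4.5 mM Tris pH 7.6 with EDTA washes, then stored frozen. About 50 μg protein incubated with [³H]MK-801 (final 4–4.5 nM) plus spermine, without added glutamate or glycine, for 2 h at room temperature. Filtered on polyethylenimine-soaked glass fiber filters. Nonspecific binding defined with 100 μM PCP; counted by scintillation.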

[4] = Dissociation constant (pK1)

Compound	ΔpK [1]	pKa [2]	Sp Max [3] [%]	pKa [4]
CN(C)C1CCNCC1	2.95	7.71	44	10.7
OCCNC1CCN(Cc2ccccc2)CC1	2.57	6.67		9.24
NC1CCNCC1	2.53	8.1	12	10.6
CC1(C)CC(N)CC(C)(C)N1	2.73	7.9		10.6
NCCCN	1.86	8.69	22	10.6
CNC1CCN(C)CC1	2.75	7.34	2	10.1
NC1CCN(Cc2ccccc2)CC1	2.74	7.05		9.79
CNCC(C)CNC	2.26	8.29	11	10.6
CN(C)CC(C)(C)CN	3.15	7.13		10.3
CN(C)C1CC(C)(C)NC(C)(C)C1	2.89	7.67		10.6
CN(C)CCCN(C)C		7.77	22	9.81
CN1CC2CC1C[C@@H](N)C2 (stereo not given in full)			8	
CC(C)(CN)CN	2.37	7.81	5	10.2
CNCCCN	2.01	8.66	15	10.7
CC1(C)CC(NCCO)CC(C)(C)N1	3.1	7.42		10.5
C1CCN(CCCN2CCCCC2)CC1	2.06	8.33		10.4
C=CCN(CC=C)CCCN(CC=C)CC=C	1.84	6.96		8.8
CNCCCNC	2.02	8.68	16	10.7
NCCCNCCO	2.09	8.19	16	10.3
C1CCN(C2CCNCC2)CC1 [[1,4']Bipiperidinyl]	2.76	7.97		10.7
NCC(O)CN	1.54	8.14	35	
CN1CC2CC1C[C@H](N)C2 (stereo not given in full)			13	
NCC(=O)CN	1.43	6.89	72	8.32
